Assay results pooled from the literature.
Each line is one published result; the experiments were not run side by side.
PMV: Plasmepsin V (PMV, Plasmodium falciparum, UniProt Q8I6Z5)
PADI1: Protein-arginine deiminase type-1 (PADI1, Homo sapiens, UniProt Q9ULC6)

The inhibition of `C#Cc1n[nH]c2c(-c3cn(C(C)c4ccccn4)c(=O)[nH]c3=O)cc(F)cc12` (stereo not shown) is reported as -7.1% (Dual specificity tyrosine-phosphorylation-regulated kinase 2 (DYRK2, Homo sapiens, UniProt Q92630); enzyme activity, inhibitor; 1 µM).
For `Cc1nn(C)cc1-c1nc2c(N3CCN(Cc4ccc(Cl)cc4)CC3)c(Cl)cnc2[nH]1`, the remaining binding was 100% (Activin receptor type-1-like (ACVRL1, Homo sapiens, UniProt P37023); binding, competition with immobilised ligand; 1 µM).
The activity vs control of `Cc1cccc(C)c1OCC(=O)N[C@@H](Cc1ccccc1)[C@H](O)C(=O)N1CSC(C)(C)[C@H]1C(=O)N[C@H]1c2ccccc2C[C@H]1O` is reported as 77% (PMV; enzyme activity, inhibitor, fluorescence; 10 µM).
For `COc1ncccc1-c1cnn2ccc(N3CCN(C(=O)OC(C)C)CC3)nc12`, the remaining binding was 98% (Serine/threonine-protein kinase 32B (STK32B, Homo sapiens, UniProt Q9NY57); binding, competition with immobilised ligand; 1 µM).
`CC(C)C[C@H](CC(=O)NO)C(=O)N[C@H](C(=O)N[C@@H](C)C(=O)NCCN)C(C)(C)C` has an inhibition of 13% (Disintegrin and metalloproteinase domain-containing protein 17 (ADAM17, Homo sapiens, UniProt P78536); enzyme activity, inhibitor; 1 µM).
`CCOC(=O)[C@H](CCCN=C(N)N)NC(=O)c1ccccc1` gave a Km of 190 µM (PADI1; enzyme activity, substrate).
With `Nc1ncc(-c2nc(N3CCOCC3)nc(N3CCOCC3)n2)c(C(F)F)n1` the remaining binding was 0% (Phosphatidylinositol 4,5-bisphosphate 3-kinase catalytic subunit alpha isoform (PIK3CA, Homo sapiens, UniProt P42336, H1047L); binding, competition with immobilised ligand; 10 µM).
For `Cc1ccccc1CNC(=O)[C@H]1N(C(=O)[C@@H](O)[C@H](Cc2ccccc2)NC(=O)c2cccc(O)c2C)CSC1(C)C`, the activity vs control was 73% (PMV; enzyme activity, inhibitor, fluorescence; 10 µM).
`CCN(CC)CCCC[C@H](NC(=O)[C@H](CC(C)C)NC(=O)[C@H](C)NC(=O)[C@H](Cc1ccccc1)NC(=O)c1ccc(C(C)(C)C)cc1)C(=O)N[C@@H](CO)C(=O)OC` gave a ΔTm of -0.62 °C (ATPase family AAA domain-containing protein 2, bromodomain (ATAD2, Homo sapiens, UniProt Q6PL18); thermal stability, DSF; 25 µM).
The Km of `COC(=O)[C@H](CCCNC(=N)N)NC(=O)c1ccccc1` is reported as 370 µM (PADI1; enzyme activity, substrate).
